Measurements: ChEMBL document CHEMBL5236609, “Optimization of 1,2,4-Triazole-3-thiones toward Broad-Spectrum Metallo-β-lactamase Inhibitors Showing Potent Synergistic Activity on VIM- and NDM-1-Producing Clinical Isolates” (J Med Chem, 2022)
In brackets after ≈: the same amount, converted by molar mass. Activity calls are given as the source filed them. The calls are words filed in the database; no cut-off is given here.

Tests used:
[1] = Inhibition of bacterial Metallo-beta-lactamase IMP-1 (unknown origin); design: species or system Bacteria
Procedure, shortened: (§1)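 Reporter-substrate assay with purified MBL (1–70 nM final) in 50 mM HEPES pH 7.5 at 30 °C. […] Inhibitor 0.5–1000 μM final. Ki derived from the v0/vi vs [I] slope assuming competitive inhibition, or from a Dixon plot. Ki given when inhibition >70%, otherwise % inhibition at 100 μM. Triplicate.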

[2] = Inhibition of bacterial Metallo-beta-lactamase NDM-1 (unknown origin); design: species or system Bacteria; procedure, shortened: as §1
[3] = Inhibition of bacterial Metallo-beta-lactamase VIM-4 (unknown origin); design: species or system Bacteria; procedure, shortened: as §1
[4] = Inhibition of bacterial Metallo-beta-lactamase VIM-2 (unknown origin); design: species or system Bacteria; procedure, shortened: as §1
Bacteria [5] = assay: Inhibition of bacterial VIM-1 (unknown origin) expressed in Escherichia coli EXPRESS BL21(DE3) assessed as inhibition constant by measuring rate of substrate hydrolysis at 100 uM by UV-visible spectrophotometry relative to control; procedure, shortened: as §1
Bacteria [6] = assay: Inhibition of bacterial VIM-4 (unknown origin) expressed in Escherichia coli EXPRESS BL21(DE3) assessed as inhibition constant by measuring rate of substrate hydrolysis at 100 uM by UV-visible spectrophotometry relative to control; procedure, shortened: as §1
Bacteria [7] = assay: Inhibition of bacterial NDM-1 (unknown origin) expressed in Escherichia coli EXPRESS BL21(DE3) assessed as inhibition constant by measuring rate of substrate hydrolysis at 100 uM by UV-visible spectrophotometry relative to control; procedure, shortened: as §1
Bacteria [8] = assay: Inhibition of bacterial VIM-2 (unknown origin) expressed in Escherichia coli EXPRESS BL21(DE3) assessed as inhibition constant by measuring rate of substrate hydrolysis at 100 uM by UV-visible spectrophotometry relative to control; procedure, shortened: as §1
Bacteria [9] = assay: Inhibition of bacterial IMP-1 (unknown origin) expressed in Escherichia coli EXPRESS BL21(DE3) assessed as inhibition constant by measuring rate of substrate hydrolysis at 100 uM by UV-visible spectrophotometry relative to control; procedure, shortened: as §1
[10] = Metabolic stability in CD-1 mouse microsomes assessed as compound remaining after 40 mins LC-MS/MS analysis; format: ADME, Microsome; settings: read-out: Activity
Procedure, shortened: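 Mouse liver microsomes, mixed gender, at 37 °C for 40 min; propranolol control. Reports t1/2, intrinsic clearance and % intact compound remaining at 40 min.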

Bacteria [11] = assay: Inhibition of bacterial NDM-1 (unknown origin) assessed as ternary complex formation using 10 uM enzyme concentration at 50 uM by native MS analysis
Procedure, shortened: (§2)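 Purified VIM-2 or NDM-1 was given 2 mM TCEP and 2 equiv ZnCl2, incubated 1 h, and dialysed overnight into 100 mM ammonium acetate pH 7.5. Enzyme at 10 μM was then incubated 5 min with 50 μM compound. Positive-mode nanoESI on an Orbitrap, scanning m/z 1000–4000. Species assigned from deconvoluted masses.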

Escherichia coli [12] = assay: Antimicrobial activity against blaNDM-1-producing multidrug-resistant Escherichia coli SI-004 clinical isolate assessed as meropenem MIC at 32 ug/ml by broth microdilution method (reference value: 64 ug/ml)
Bacteria [13] = assay: Competitive inhibition of bacterial NDM-1 (unknown origin) assessed as Zn(II) content at 48 uM by overnight equilibrium dialysis
Procedure, shortened: (§3)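 VIM-2 or NDM-1 (3 μM final) in 50 mM HEPES pH 7.5 mixed with compound at 0–48 μM. Incubated 1 h on ice, then dialysed overnight at 4 °C against 50 mM HEPES pH 7.5. Zn(II) content measured by atomic absorption at 213.86 nm against a zinc standard curve. Each point averages three samples.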

Klebsiella pneumoniae [14] = assay: Antimicrobial activity against blaVIM-4-producing multidrug-resistant Klebsiella pneumoniae VA-416/02 clinical isolate assessed as meropenem MIC at 32 ug/ml by broth microdilution method (reference value: […] ug/ml); format: functional; settings: dose 32 µg/ml
Procedure, shortened: (§4)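 Inoculum was 5×10^4 CFU/well. Each inhibitor was present at a fixed 32 μg/mL, and MICs were also taken without inhibitor.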

[15] = Inhibition of bacterial VIM-1 (unknown origin) expressed in Escherichia coli EXPRESS BL21(DE3) assessed as inhibition constant by measuring rate of substrate hydrolysis by UV-visible spectrophotometry; design: species or system Bacteria; procedure, shortened: as §1
[16] = Inhibition of bacterial VIM-2 (unknown origin) expressed in Escherichia coli EXPRESS BL21(DE3) assessed as inhibition constant by measuring rate of substrate hydrolysis by UV-visible spectrophotometry; design: species or system Bacteria; procedure, shortened: as §1
Klebsiella pneumoniae [17] = assay: Antimicrobial activity against blaVIM-1-producing multidrug-resistant Klebsiella pneumoniae K47-25 clinical isolate assessed as meropenem MIC at 32 ug/ml by broth microdilution method (reference value: […] ug/ml); format: functional; settings: dose 32 µg/ml; procedure, shortened: as §4
Bacteria [18] = assay: Competitive inhibition of bacterial VIM-2 (unknown origin) assessed as Zn(II) content by at 48 uM by overnight equilibrium dialysis; procedure, shortened: as §3
[19] = Inhibition of bacterial VIM-4 (unknown origin) expressed in Escherichia coli EXPRESS BL21(DE3) assessed as inhibition constant by measuring rate of substrate hydrolysis by UV-visible spectrophotometry; design: species or system Bacteria; procedure, shortened: as §1
Bacteria [20] = assay: Inhibition of bacterial VIM-2 (unknown origin) assessed as ternary complex formation using 10 uM enzyme concentration at 50 uM by native MS analysis; procedure, shortened: as §2
Pseudomonas aeruginosa [21] = assay: Antimicrobial activity against blaVIM-2-producing multidrug-resistant Pseudomonas aeruginosa VA-182/00 clinical isolate assessed as meropenem MIC at 32 ug/ml by broth microdilution method (reference value: 128 ug/ml); format: functional; settings: dose 32 µg/ml; procedure, shortened: as §4
Escherichia coli [22] = assay: Antimicrobial activity against blaNDM-1-producing multidrug-resistant Escherichia coli SI-004 clinical isolate; format: functional
Procedure, shortened: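 Broth microdilution per CLSI in cation-supplemented Mueller–Hinton broth with an inoculum of 5×10^4 CFU/well.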

Pseudomonas aeruginosa [23] = assay: Antimicrobial activity against blaVIM-2-producing multidrug-resistant Pseudomonas aeruginosa VA-182/00 clinical isolate; format: functional
[24] = Inhibition of bacterial Metallo-beta-lactamase VIM-1 (unknown origin); design: species or system Bacteria; procedure, shortened: as §1
Bacteria [25] = assay: Inhibition of bacterial Metallo-beta-lactamase VIM-1 (unknown origin) at 100 uM relative to control; procedure, shortened: as §1
[26] = Inhibition of bacterial IMP-1 (unknown origin) expressed in Escherichia coli EXPRESS BL21(DE3) assessed as inhibition constant by measuring rate of substrate hydrolysis by UV-visible spectrophotometry; design: species or system Bacteria; procedure, shortened: as §1
[27] = Inhibition of bacterial NDM-1 (unknown origin) expressed in Escherichia coli EXPRESS BL21(DE3) assessed as inhibition constant by measuring rate of substrate hydrolysis by UV-visible spectrophotometry; design: species or system Bacteria; procedure, shortened: as §1
[28] = Cytotoxicity against human HeLa cells assessed as LDH release incubated for 24 hrs by membrane integrity assay; format: toxicity, cell-based
Procedure, shortened: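 HeLa cells (20,000/well) exposed to compound up to 250 μM for 24 h at 37 °C, 5% CO2 in DMEM with 10% FBS, 4.5 mg/mL glucose and 2 mM L-glutamine. LDH release expressed as % of Triton X-100 maximum lysis; IC50 is the concentration giving 50% cytotoxicity.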

Row | inhibition (Bacteria [5]) | inhibition (Bacteria [6]) | inhibition (Bacteria [8]) | Compound | inhibition (Bacteria [7]) | inhibition (Bacteria [9]) | MIC (Escherichia coli [12]) | MIC (Klebsiella pneumoniae [14]) | Ki [15] | Ki [16] | MIC (Klebsiella pneumoniae [17]) | Ki [19] | MIC (Pseudomonas aeruginosa [21]) | other results
1 | 48% | < 30% | 47% | O=C(O)[C@H](CCCn1c(-c2ccccc2)n[nH]c1=S)NCc1cccnc1 | < 30% | < 30% |  |  |  |  |  |  |  | 
2 | 51% | < 30% | < 30% | Cc1[nH]cnc1CN[C@@H](CCCn1c(-c2ccccc2)n[nH]c1=S)C(=O)O | < 30% | < 30% |  |  |  |  |  |  |  | 

Further lines, the compound ahead of its results:

Row | Compound | inhibition (Bacteria [5]) | inhibition (Bacteria [6]) | inhibition (Bacteria [8]) | inhibition (Bacteria [7]) | inhibition (Bacteria [9]) | MIC (Escherichia coli [12]) | MIC (Klebsiella pneumoniae [14]) | Ki [15] | Ki [16] | MIC (Klebsiella pneumoniae [17]) | Ki [19] | MIC (Pseudomonas aeruginosa [21]) | other results
3 | O=C(Nc1ccccc1)NC(CCCn1c(-c2ccccc2)n[nH]c1=S)C(=O)O (centres undefined) |  |  |  |  |  |  |  |  |  |  |  |  | Ki [1]: Not Active; Ki [2]: Not Active; Ki [3]: 4140 nM; Ki [4]: 6930 nM
4 | CC(C)NCC(O)COc1cccc2ccccc12 (centres undefined) [PROPRANOLOL] |  |  |  |  |  |  |  |  |  |  |  |  | remaining at 40 min [10]: 31%
5 | O=C(O)[C@H](CCCn1c(-c2ccccc2)n[nH]c1=S)N(Cc1cccnc1)Cc1cccnc1 |  |  |  | 67% | < 30% | 64 µg/mL | 1 µg/mL | 2600 nM | 420 nM | 4 µg/mL | 520 nM | 128 µg/mL | inhibition (Bacteria [11]): Active; inhibition (Bacteria [13]): Active; inhibition (Bacteria [18]): Active; inhibition (Bacteria [20]): Active
6 | C[C@@H](O)[C@H]1C(=O)N2C(C(=O)O)=C(S[C@@H]3CN[C@H](C(=O)N(C)C)C3)[C@H](C)[C@H]12 [MEROPENEM] |  |  |  |  |  |  |  |  |  |  |  |  | MIC (Escherichia coli [22]): 64 µg/mL (≈ 167 µM); MIC (Pseudomonas aeruginosa [23]): 128 µg/mL (≈ 334 µM)
7 | O=C(O)CCCCn1c(-c2ccccc2)n[nH]c1=S |  |  |  |  |  |  |  |  |  |  |  |  | Ki [1]: Not Active; Ki [24]: 13900 nM; Ki [2]: Not Active; Ki [3]: 1130 nM; Ki [4]: 2810 nM; inhibition (Bacteria [25]): 57%
8 | O=C(O)[C@H](CCCn1c(-c2ccccc2)n[nH]c1=S)NCc1c[nH]cn1 | 53% | < 30% | < 30% | 35% | < 30% | 64 µg/mL | 4 µg/mL |  |  | 2 µg/mL |  | 128 µg/mL | 
9 | O=C(O)[C@H](CCCn1c(Cc2ccc3ccccc3c2)n[nH]c1=S)N(Cc1c[nH]cn1)Cc1c[nH]cn1 |  |  |  |  |  | 0.06 µg/mL | 0.06 µg/mL | 80 nM | 270 nM | 0.03 µg/mL | 190 nM | 8 µg/mL | Ki [26]: 11200 nM; Ki [27]: 30 nM
10 | Cc1[nH]cnc1CN(Cc1nc[nH]c1C)[C@@H](CCCn1c(-c2ccccc2)n[nH]c1=S)C(=O)O |  |  |  |  | 57% | 2 µg/mL | 0.03 µg/mL | 310 nM | 220 nM | 0.03 µg/mL | 350 nM | 16 µg/mL | CC50 at 24 h [28]: 141000 nM; Ki [27]: 23 nM
